Measured values: article PMC11822521 (ACS Omega, 2025)

Assays:
[1] = target: T1, VHR (Homo sapiens, UniProt P51452); assay: Michaelis–Menten kinetic assay of VHR with OMFP; type: biochemical; settings: read-out: Michaelis–Menten constant (Km); OMFP as substrate of VHR
Summary of the method: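 Full-length human His8-VHR expressed in E. coli, fixed at 2.5 nM, with OMFP titrated. Enzyme preincubated 20 min at room temperature, then substrate added. Fluorescence (ex 485/em 535 nm) read kinetically for 10 min. Initial velocities were background-corrected against no-enzyme wells and fitted to the Michaelis–Menten equation.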

[2] = target: T1, VHR; assay: Isothermal titration calorimetry; type: binding; settings: dissociation constant (KD), ITC; mean of two independent experiments ± SEM
Summary of the method: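 Run at 25 °C on full-length human VHR (His8-tagged, E. coli-expressed, Ni-NTA purified). Protein was 60–285 μM in PBS with 5% DMSO in the cell. Test compound (0.3–5 mM in the same buffer) was added as 20 injections of 6 μL. Baseline came from compound injected into buffer alone. KD was the mean of two independent runs.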

[3] = target: T1, VHR; assay: VHR dose–response inhibition assay with OMFP substrate; type: biochemical
Summary of the method: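 Ten-point curves, 100 μM to 5 nM final, in triplicate, with DMSO vehicle. Human His8-VHR (2.5 nM final) in pH 6 Bis-tris buffer with DTT and Tween-20 was preincubated with compound 20 min at room temperature. Reaction started with OMFP (6 μM final) and read at ex 485/em 535 nm for 10 min. Slopes were normalized to no-enzyme and vehicle controls and fitted to a four-parameter variable-slope model.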

T1 sequence (P51452 whole entry): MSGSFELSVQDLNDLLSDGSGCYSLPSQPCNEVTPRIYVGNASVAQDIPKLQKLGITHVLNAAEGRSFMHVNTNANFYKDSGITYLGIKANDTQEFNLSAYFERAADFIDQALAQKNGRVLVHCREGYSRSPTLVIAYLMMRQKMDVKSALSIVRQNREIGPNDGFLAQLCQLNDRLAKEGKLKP

Row | Compound | Km [1] [µM] | Kd [2] [µM] | IC50 [3] [µM]
1 | COc1ccc2c(c1)Oc1cc(OP(=O)(O)O)ccc1C21OC(=O)c2ccccc21 (stereo not drawn) [OMFP, 3-O-methylfluorescein phosphate] | 5.4 | – | –
2 | O=P(O)(O)C(F)(F)c1cccc(-c2cccc(-c3cscn3)c2)c1 [SBP-4929, (Difluoro(3′-(thiazol-4-yl)-[1,1′-biphenyl]-3-yl)methyl)phosphonic Acid] | – | 7.6 ± 0.2 | 4.1 ± 1.8
